Measurements: ChEMBL document CHEMBL2390926, “Identification of novel FLT3 kinase inhibitors” (Eur J Med Chem, 2013)
Calls of active or inactive are those of the source. The calls are words filed in the database; no cut-off is given here.

How the values were obtained:
Format in all cases: cell-based
Details in all cases: BaF3
[1] = molecular target: T1, Ephrin type-A receptor 8 (Homo sapiens) (UniProt P29322); assay: Inhibition of EPHA8 (unknown origin) transfected in mouse Ba/F3 cells at 1 uM after 24 hrs
T1 sequence (whole entry): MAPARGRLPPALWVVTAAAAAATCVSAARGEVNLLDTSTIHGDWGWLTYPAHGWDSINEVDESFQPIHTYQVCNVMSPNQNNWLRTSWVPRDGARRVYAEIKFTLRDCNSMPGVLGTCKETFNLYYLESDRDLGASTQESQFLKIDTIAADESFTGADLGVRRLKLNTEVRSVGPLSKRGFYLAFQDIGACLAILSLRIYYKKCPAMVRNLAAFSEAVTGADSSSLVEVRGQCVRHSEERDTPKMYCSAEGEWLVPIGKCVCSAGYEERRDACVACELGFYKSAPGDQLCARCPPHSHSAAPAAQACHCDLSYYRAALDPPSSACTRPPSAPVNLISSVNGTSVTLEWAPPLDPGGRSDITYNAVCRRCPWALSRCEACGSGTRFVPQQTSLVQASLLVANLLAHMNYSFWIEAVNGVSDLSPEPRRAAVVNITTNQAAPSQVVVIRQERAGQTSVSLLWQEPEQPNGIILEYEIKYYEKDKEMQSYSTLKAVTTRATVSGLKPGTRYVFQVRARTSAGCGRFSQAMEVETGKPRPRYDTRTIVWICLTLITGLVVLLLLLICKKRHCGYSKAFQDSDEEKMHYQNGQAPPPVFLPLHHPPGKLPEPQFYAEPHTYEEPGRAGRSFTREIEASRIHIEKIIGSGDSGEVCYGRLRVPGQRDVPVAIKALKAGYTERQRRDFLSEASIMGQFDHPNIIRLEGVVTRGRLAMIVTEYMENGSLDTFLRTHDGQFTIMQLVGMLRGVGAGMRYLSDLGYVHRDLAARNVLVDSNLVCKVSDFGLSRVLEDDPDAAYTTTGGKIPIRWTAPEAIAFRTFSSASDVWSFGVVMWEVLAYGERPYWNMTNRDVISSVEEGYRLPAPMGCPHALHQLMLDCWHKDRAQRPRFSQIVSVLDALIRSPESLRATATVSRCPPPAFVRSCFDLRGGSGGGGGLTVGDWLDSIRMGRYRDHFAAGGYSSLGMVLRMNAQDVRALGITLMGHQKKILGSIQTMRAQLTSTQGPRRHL
Outline: (§1)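 Kinase specificity panel: each Ba/F3 line transformed with one of 24 tyrosine kinases depends on that kinase to grow. Cells were given compound at 1 or 5 µM for 24 h, with DMSO as comparator. Percentage growth was read by ATP-lite luminescence and reported as mean ± SEM.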

[2] = molecular target: T2, Tyrosine-protein kinase Mer (Homo sapiens) (UniProt Q12866); assay: Inhibition of MERTK (unknown origin) transfected in mouse Ba/F3 cells at 5 uM after 24 hrs
T2 sequence (whole entry): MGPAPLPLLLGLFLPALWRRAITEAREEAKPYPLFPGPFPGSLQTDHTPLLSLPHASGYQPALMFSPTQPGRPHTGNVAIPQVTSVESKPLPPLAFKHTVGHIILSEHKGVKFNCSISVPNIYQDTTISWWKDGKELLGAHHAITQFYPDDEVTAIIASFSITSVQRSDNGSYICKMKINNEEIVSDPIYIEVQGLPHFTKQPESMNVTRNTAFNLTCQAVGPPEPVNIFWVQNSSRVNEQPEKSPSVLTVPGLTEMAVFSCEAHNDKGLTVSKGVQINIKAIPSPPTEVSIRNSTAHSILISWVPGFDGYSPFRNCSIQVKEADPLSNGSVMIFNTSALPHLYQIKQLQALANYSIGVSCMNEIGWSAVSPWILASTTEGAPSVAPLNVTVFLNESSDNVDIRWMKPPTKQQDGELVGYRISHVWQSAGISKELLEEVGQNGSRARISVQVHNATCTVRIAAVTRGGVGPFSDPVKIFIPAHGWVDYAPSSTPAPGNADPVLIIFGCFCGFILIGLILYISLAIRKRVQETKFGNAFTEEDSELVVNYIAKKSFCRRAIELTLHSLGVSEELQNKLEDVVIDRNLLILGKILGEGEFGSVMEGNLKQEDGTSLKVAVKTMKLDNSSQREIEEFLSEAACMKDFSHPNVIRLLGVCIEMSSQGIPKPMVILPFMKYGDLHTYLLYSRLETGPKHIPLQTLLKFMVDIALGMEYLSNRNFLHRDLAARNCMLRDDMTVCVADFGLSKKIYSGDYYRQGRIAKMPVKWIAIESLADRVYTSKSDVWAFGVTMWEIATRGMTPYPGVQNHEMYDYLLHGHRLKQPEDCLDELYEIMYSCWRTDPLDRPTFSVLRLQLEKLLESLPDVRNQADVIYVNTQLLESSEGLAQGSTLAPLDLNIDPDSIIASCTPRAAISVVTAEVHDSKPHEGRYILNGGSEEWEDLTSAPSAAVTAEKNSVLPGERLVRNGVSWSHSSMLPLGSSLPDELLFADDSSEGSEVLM

[3] = molecular target: Tyrosine-protein kinase Yes (Homo sapiens) (UniProt P07947); assay: Inhibition of YES (unknown origin) transfected in mouse Ba/F3 cells at 5 uM after 24 hrs
Tyrosine-protein kinase Yes (Homo sapiens), sequence (P07947 2-543 limits assumed): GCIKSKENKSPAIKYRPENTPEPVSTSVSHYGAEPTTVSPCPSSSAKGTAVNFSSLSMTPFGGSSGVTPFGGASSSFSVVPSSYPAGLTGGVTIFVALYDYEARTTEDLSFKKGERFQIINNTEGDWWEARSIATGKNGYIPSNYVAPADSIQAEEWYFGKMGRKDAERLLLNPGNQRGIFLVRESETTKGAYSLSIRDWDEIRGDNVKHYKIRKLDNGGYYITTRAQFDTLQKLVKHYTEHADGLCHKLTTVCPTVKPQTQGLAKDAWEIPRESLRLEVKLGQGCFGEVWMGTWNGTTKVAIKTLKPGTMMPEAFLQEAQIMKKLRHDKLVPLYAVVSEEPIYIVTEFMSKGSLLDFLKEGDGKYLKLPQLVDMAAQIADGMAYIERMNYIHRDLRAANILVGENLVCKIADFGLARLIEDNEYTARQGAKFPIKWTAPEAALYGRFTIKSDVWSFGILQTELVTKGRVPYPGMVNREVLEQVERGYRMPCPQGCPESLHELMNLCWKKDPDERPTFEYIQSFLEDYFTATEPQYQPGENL

[4] = molecular target: T3, Megakaryocyte-associated tyrosine-protein kinase (Homo sapiens) (UniProt P42679); assay: Inhibition of MATK1 (unknown origin) transfected in mouse Ba/F3 cells at 5 uM after 24 hrs
T3 sequence (whole entry): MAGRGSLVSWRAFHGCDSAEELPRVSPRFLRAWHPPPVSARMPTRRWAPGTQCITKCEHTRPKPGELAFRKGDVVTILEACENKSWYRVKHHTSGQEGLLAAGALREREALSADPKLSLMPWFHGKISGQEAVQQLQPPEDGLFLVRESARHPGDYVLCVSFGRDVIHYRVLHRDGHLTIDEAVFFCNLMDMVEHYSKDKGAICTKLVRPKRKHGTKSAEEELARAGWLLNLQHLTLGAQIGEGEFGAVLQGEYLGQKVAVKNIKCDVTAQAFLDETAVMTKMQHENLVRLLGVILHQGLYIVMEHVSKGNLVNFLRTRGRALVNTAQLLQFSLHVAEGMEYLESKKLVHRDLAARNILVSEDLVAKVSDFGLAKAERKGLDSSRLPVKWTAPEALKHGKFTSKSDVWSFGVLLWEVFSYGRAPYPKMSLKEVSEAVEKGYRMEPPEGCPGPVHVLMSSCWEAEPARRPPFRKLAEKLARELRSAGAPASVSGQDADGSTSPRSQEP

[5] = molecular target: Tyrosine-protein kinase HCK (Homo sapiens) (UniProt P08631); assay: Inhibition of HCK (unknown origin) transfected in mouse Ba/F3 cells at 5 uM after 24 hrs; outline: as §1
Tyrosine-protein kinase HCK (Homo sapiens), sequence (P08631 2-526 limits assumed): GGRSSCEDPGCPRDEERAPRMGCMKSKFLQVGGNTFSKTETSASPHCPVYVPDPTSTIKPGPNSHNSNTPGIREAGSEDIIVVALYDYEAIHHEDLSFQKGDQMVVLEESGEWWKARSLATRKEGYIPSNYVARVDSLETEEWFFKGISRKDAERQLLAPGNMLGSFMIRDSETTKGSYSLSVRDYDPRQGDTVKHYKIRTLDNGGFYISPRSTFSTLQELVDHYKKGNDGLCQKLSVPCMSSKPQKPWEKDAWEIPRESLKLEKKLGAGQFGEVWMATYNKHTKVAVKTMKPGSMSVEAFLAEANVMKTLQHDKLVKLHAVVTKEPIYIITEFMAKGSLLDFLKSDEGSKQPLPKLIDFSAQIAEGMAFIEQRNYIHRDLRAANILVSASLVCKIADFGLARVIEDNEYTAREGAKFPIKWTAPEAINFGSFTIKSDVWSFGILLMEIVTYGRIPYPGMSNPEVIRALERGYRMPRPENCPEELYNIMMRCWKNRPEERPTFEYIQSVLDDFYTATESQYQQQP

[6] = molecular target: Proto-oncogene tyrosine-protein kinase ROS (Homo sapiens) (UniProt P08922); assay: Inhibition of ROS1 (unknown origin) transfected in mouse Ba/F3 cells at 5 uM after 24 hrs
Proto-oncogene tyrosine-protein kinase ROS (Homo sapiens), sequence (P08922 whole entry): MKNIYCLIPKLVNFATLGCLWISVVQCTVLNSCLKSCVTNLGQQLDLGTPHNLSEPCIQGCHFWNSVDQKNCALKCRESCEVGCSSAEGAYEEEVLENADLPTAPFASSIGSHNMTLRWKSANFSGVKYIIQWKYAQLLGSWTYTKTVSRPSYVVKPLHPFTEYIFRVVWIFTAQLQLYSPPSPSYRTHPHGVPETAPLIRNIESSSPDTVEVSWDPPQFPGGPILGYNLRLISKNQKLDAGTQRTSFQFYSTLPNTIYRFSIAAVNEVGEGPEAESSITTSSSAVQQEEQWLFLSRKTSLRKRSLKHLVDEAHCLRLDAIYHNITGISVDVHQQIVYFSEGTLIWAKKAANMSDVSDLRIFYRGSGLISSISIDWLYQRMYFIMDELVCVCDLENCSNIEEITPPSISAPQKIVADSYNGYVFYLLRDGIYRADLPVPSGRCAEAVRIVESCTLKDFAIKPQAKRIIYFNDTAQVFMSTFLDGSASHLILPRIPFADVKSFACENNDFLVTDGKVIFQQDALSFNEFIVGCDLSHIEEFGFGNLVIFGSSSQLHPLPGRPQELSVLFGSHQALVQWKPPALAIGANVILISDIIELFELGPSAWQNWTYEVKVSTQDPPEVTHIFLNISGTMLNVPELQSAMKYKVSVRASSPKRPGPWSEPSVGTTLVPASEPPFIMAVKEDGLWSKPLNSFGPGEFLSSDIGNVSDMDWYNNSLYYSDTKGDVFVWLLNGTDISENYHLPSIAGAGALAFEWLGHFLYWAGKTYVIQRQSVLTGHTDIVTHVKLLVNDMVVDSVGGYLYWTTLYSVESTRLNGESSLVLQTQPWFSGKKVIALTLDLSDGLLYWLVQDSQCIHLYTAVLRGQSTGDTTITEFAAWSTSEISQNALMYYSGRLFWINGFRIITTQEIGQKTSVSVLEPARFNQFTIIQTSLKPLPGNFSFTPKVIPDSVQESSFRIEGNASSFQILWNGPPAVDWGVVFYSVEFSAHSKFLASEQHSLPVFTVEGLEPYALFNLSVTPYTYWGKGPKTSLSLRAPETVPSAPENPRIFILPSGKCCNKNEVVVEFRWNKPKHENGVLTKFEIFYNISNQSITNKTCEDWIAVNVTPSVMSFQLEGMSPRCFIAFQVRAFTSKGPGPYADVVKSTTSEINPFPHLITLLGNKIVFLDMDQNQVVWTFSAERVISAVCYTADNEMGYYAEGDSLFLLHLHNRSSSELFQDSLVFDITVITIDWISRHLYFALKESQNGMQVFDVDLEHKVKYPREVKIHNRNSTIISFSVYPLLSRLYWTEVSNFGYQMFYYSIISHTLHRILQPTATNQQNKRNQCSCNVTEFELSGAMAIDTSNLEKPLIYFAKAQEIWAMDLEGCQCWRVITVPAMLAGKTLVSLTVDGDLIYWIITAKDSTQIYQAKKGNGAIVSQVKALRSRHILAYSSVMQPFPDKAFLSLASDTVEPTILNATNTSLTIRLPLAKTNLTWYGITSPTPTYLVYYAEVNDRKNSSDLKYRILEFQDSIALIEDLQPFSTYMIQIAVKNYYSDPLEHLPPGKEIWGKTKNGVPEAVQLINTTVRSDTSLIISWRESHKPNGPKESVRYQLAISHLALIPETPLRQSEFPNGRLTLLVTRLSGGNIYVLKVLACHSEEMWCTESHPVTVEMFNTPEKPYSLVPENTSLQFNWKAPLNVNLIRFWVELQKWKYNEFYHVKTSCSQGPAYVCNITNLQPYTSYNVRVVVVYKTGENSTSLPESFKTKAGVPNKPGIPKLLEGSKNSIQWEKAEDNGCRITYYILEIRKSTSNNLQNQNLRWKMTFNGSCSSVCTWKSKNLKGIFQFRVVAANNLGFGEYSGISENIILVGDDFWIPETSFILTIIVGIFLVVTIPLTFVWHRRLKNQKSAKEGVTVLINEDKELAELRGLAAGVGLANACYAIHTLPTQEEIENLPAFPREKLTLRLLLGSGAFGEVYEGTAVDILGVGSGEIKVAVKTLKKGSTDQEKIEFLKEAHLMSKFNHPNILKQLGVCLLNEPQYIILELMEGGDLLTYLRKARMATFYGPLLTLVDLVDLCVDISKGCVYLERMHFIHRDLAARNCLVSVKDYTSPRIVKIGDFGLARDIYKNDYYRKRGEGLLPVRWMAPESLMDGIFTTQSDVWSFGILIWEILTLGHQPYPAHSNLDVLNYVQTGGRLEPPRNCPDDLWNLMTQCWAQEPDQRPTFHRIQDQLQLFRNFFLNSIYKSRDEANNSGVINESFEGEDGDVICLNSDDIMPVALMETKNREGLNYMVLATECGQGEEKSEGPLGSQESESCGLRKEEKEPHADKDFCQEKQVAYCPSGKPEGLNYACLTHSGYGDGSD

[7] = molecular target: Ephrin type-A receptor 7 (Homo sapiens) (UniProt Q15375); assay: Inhibition of EPHA7 (unknown origin) transfected in mouse Ba/F3 cells at 5 uM after 24 hrs; outline: as §1
Ephrin type-A receptor 7 (Homo sapiens), sequence (Q15375 28-998 limits assumed): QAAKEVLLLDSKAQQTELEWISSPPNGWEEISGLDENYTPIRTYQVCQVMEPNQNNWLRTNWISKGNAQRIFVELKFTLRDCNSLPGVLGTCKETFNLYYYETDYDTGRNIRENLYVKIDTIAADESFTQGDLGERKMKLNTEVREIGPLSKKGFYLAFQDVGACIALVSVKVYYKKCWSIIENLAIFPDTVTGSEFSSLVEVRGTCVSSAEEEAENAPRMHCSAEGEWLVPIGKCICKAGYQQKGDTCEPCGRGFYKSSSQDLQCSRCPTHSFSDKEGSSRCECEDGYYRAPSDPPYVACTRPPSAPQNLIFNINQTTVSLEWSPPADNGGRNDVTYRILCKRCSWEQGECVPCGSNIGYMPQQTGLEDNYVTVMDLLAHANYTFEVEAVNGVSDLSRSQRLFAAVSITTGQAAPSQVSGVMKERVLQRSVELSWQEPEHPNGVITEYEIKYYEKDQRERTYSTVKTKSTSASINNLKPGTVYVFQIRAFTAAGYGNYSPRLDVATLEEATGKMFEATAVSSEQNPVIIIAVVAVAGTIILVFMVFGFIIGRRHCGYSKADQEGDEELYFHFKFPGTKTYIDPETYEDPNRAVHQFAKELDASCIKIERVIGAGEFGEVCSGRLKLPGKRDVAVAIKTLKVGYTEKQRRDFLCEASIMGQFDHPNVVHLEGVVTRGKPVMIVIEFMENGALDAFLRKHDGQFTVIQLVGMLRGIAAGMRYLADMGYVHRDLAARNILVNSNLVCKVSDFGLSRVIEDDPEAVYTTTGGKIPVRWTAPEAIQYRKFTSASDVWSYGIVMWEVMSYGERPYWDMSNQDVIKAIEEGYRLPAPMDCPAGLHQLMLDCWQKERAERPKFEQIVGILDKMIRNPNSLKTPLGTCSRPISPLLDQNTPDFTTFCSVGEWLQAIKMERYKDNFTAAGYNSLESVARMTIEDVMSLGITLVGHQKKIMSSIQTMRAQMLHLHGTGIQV

| inhibition [1] | inhibition [2] | inhibition [3] | inhibition [4] | inhibition [5] | inhibition [6] | inhibition [7] | Structure (SMILES) |
| --- | --- | --- | --- | --- | --- | --- | --- |
| inactive |  |  |  |  |  |  | Cc1cccc(C(=O)Nc2cc(-c3ccc(F)cc3)n[nH]2)c1 |
| inactive |  |  |  |  |  |  | Cc1ccc(-c2cc(NC(=O)c3ccc(F)cc3)[nH]n2)cc1 |
| inactive |  |  |  |  |  |  | COc1ccc(C(=O)Nc2cc(-c3ccccc3)[nH]n2)cc1 |
|  | inactive | inactive | inactive | inactive | Active | inactive | Fc1ccc(-c2n[nH]cc2-c2ccncc2)cc1Cl |
|  | inactive | inactive | inactive | inactive | inactive | inactive | Cc1ccc(-n2cnc3cc(Nc4nnc(C)c5ccccc45)ccc32)cc1 |
